# 5-HT1A blocker = human 5-HT1a receptor antagonists, primary screen, cell-based, CHO, Ga15 NFAT-bla reporter; 5-hydroxytryptamine receptor 1A (Homo sapiens), P08908; CHO 5-HT1a Ga15 NFAT-bla reporter, antagonist mode; inhibition, % at 10 µM; hit rate 0.68% among 62,000;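 active = inhibition above the mean of all tested compounds plus 3 SD, cut at about 43% in these data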;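 note: receptor stimulated by 5-CT agonist at 100 nM near EC80; beta-lactamase reporter measured by ratiometric fluorescence of a cleavable substrate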
# HTR1E agonist = 5-HT1E receptor agonists, primary screen, cell-based, HTS. activation, % at 6 µM. AID 574, 2007. CHO 5-HT1E Ga15 NFAT-bla reporter, FRET; 0% DMSO wells, 100% control agonist wells. hit rate 0.69% among 65,000;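 active = activation above a set limit, the screen-wide mean activation plus 3 SD, cut at about 8.5% in these data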;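 note: 100% = positive control agonist at 1 µM giving full maximal response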
# Target sequence (P28566 whole entry, looked up): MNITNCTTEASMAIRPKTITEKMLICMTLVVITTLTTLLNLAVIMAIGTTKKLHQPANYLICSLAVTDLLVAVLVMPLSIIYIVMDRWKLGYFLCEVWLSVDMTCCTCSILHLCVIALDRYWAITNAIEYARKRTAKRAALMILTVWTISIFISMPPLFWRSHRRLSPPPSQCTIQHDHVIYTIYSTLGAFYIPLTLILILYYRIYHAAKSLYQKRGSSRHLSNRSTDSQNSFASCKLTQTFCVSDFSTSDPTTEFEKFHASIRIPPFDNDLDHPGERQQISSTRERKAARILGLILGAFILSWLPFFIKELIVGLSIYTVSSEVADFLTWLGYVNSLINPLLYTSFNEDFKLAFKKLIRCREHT
# Jurkat viability = cytotoxicity toward Jurkat T cells, primary screen, cytotoxicity control, cell-based, Jurkat E6.1, 60K MLSMR library. AID 463, 2006. Jurkat E6.1 viability, ATP luminescence, 48 h. inhibition, % at 4 µM. hit rate 1.2% among 56,000;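 active = inhibition above the mean inhibition of all tested compounds plus 3 SD, cut at about 28% in these data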
# HEK293 NFkB inh = inhibitors of PMA/ionomycin-induced NF-kB reporter, primary screen, antigen receptor NF-kB inhibitor project, cell-based, HEK-293 luciferase reporter, luminescence. HEK-293 NF-kB luciferase reporter. inhibition, % at 3 µM. hit rate 0.21% among 62,000;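 active = inhibition above the mean of all tested compounds plus 3 SD, cut at about 40% in these data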;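 note: 0% = stimulated DMSO wells and 100% = 10 µM reference inhibitor 5653914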
#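 Reagent: PMA plus ionomycin mix as NF-kB-activating stimulus. Assay system: NF-kB luciferase reporter HEK-293 cells. Technique: luminescence from luciferase substrate reagent. Incubation: 1 h compound pre-incubation, 16 h PMA/ionomycin at 37 °C. Benchmarks: DMSO only as uninhibited control, 10 µM reference inhibitor as full inhibition. Repeats: tested once.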
# 5HT1a ag = human 5-HT1a receptor agonists, primary screen, cell-based, CHO, Ga15 NFAT-bla reporter; 5-hydroxytryptamine receptor 1A (Homo sapiens), P08908; CHO 5-HT1a Ga15 NFAT-bla reporter, FRET ratio; 0% basal, 100% maximal reference agonist; activation, % at 10 µM; hit rate 0.56% among 65,000; AID 567, 2006;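 active = activation above the screen-wide mean activation plus 3 SD, cut at about 19% in these data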;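 note: 0% = DMSO wells and 100% = 5-CT at EC100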
# HTR1E antagonist = 5-HT1E receptor antagonists, primary screen, cell-based, HTS. CHO 5-HT1E Ga15 NFAT-bla reporter, FRET, antagonist. hit rate 0.99% among 65,000. AID 571, 2007. inhibition, % at 6 µM;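 active = inhibition above a set limit, the mean inhibition across every tested compound plus 3 SD, cut at about 29% in these data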;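 note: signal is the 460 over 535 nm emission ratio of beta-lactamase substrate; 0% = agonist plus DMSO wells and 100% = wells without agonist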
# * = called active by the depositor; . = no result shown. The list is not random: actives were taken first. Their share in the collection is about 3.3%.
SMILES,5-HT1A blocker,HTR1E agonist,Jurkat viability,HEK293 NFkB inh,5HT1a ag,HTR1E antagonist
CCn1c(C(=O)N2CCC(C(=O)NCc3ccc4c(c3)OCO4)CC2)cc2sccc21,4.6,0.7,-2.1,16.8,19.6*,1.6
Fc1ccccc1N1CCN(c2nc3ccccc3n3nnnc23)CC1,-2.3,-0.7,-1.0,17.2,-1.7,-2.1
O=C(Cc1n[nH]c(=O)c2ccccc12)OCC(=O)c1ccc2c(c1)OCCO2,13.9,-0.9,91.4*,15.7,-3.8,10.6
CCC(=O)Nc1ccc(NC(=O)CSc2nnnn2C(C)C)cc1,2.7,-0.2,-9.8,-2.2,-0.3,9.4
Cc1nc2ccc(S(=O)(=O)Nc3ccccc3C)cc2s1,8.8,-0.9,30.4*,12.5,-3.7,6.4
O=C(Cc1cccs1)Nc1nc2c(s1)CCCC2,-7.0,0.1,38.3*,45.7*,-0.8,5.1
Cc1ccccc1C(=O)Nc1ccc(Cl)cn1,18.5,-0.6,1.8,-10.5,-0.9,7.0
Cc1cc(C)nc(N2CCCC(C(=O)NC(C)CCc3ccco3)C2)n1 (centres undefined),-3.4,-0.3,-1.5,11.4,-2.4,3.6
Cc1nc(NC(C)c2ccccc2)c2oc3ccccc3c2n1 (centres undefined),1.5,-0.6,29.7*,4.8,-1.7,14.7
Cc1nn(-c2ccccc2)c(OC(=O)c2cccs2)c1S(=O)(=O)c1ccccc1,-6.3,-0.7,-3.4,0.2,80.9*,4.3
COc1cccc(C2C(C(=O)OCc3ccccc3)=C(C)Nc3ncnn32)c1OC (centres undefined),8.5,0.1,-0.6,-2.0,2.5,1.2
Cc1occc1-c1nnc(SCC(=O)NC(C)(C)C)n1C(C)c1ccccc1 (centres undefined),10.1,43.2*,4.3,11.9,1.1,-0.3
COc1ccc(-c2cn3c(C)c(C(=O)Nc4cc(NC(C)=O)ccc4OC)sc3n2)cc1,16.5,0.5,48.1*,24.2,4.2,2.0
COc1cc2c(cc1OC)-c1cc(N3CCCc4ccccc43)nc(=O)n1CC2,13.3,2.3,-3.3,24.1,1.9,64.3*
COc1cccc(Cn2c(-c3nonc3N)nc3ccccc32)c1,46.0*,-0.3,81.2*,11.7,-2.0,39.0*
CCOC(=O)N1CCN(C(=O)c2ccccc2-c2ccccc2)CC1,3.6,0.6,79.0*,31.6,-2.4,8.3
O=C(Nc1ccc(Cl)cc1)N1CCC(c2nc(-c3ccc(F)cc3)no2)CC1,47.4*,-0.5,3.4,19.6,-1.9,22.4
N[C@@H](Cc1ccc(O)c(I)c1)C(=O)O,.,0.0,.,.,1.9,-6.2
COc1ccccc1N1CCN(C(=O)c2ccc(CS(=O)(=O)c3ccccc3OC)o2)CC1,-49.3,6.1,6.9,0.7,2.2,1.3
CS(=O)(=O)c1nc(-c2ccccc2)cc(C(F)(F)F)n1,110.3*,2.9,.,-4.3,-9.2,64.5*
CCCCOC(=O)Nc1nc(C)c(C(=O)OCC)s1,22.6,0.4,.,8.1,-3.3,1.6
COc1ccc(-n2c(NC(=O)c3ccco3)c(C#N)c3nc4ccccc4nc32)cc1,6.9,6.4,5.6,2.1,22.1*,11.4
CCCSc1nnc(NC(=O)c2sc3nc(-c4cccs4)ccc3c2N)s1,2.5,-0.3,-3.7,16.6,-3.8,7.9
COc1cccc(-n2c(SCC(=O)N3CCCC3)nc3c([nH]c4ccccc43)c2=O)c1,1.4,0.5,2.8,11.0,-0.4,-0.1
CCOC(=O)C1=C(C)OC(N)=C(C#N)C1c1c(C)nn(-c2ccccc2)c1Cl (centres undefined),1.3,-0.6,.,17.5,-3.0,7.0
SMILES,5-HT1A blocker,HTR1E agonist,Jurkat viability,HEK293 NFkB inh,5HT1a ag,HTR1E antagonist
CCOc1ccc(C2/C(=C(/O)c3ccc(Cl)cc3)C(=O)C(=O)N2CCCN(C)C)cc1OC (centres undefined),-9.2,-0.1,-1.1,5.4,-3.2,-6.1
Cc1cccc(NC(=O)C2CCCN2S(=O)(=O)c2cccc3cccnc23)c1 (centres undefined),-1.4,1.3,-1.8,-0.5,-2.1,-1.2
O=C(O)CNS(=O)(=O)c1ccc(Br)s1,-7.8,-0.8,3.4,14.2,-1.0,6.2
CCOc1cc(S(=O)(=O)NCc2ccccn2)c(C)cc1C,2.5,0.0,-0.4,21.4,53.5*,4.6
Cc1ccc(S(=O)(=O)N2c3ccc(S(N)(=O)=O)cc3CC2C)cc1 (centres undefined),7.4,-0.8,-4.0,8.5,85.8*,14.0
c1ccc(CNc2ncnc3nc[nH]c23)nc1,-1.8,-0.2,-2.7,15.9,-2.9,5.5
O=C(CCCN1C(=O)CSc2ncccc21)N1CCN(Cc2ccccc2)CC1,-4.0,0.6,-1.1,-1.5,0.2,-5.8
CN(C)S(=O)(=O)c1ccc(/C(O)=C2/C(=O)C(=O)N(CCN3CCCCC3)C2c2cccnc2)cc1 (centres undefined),3.0,0.9,6.7,2.6,-1.8,3.2
Clc1ccccc1CNc1ncnc2nc[nH]c12,3.1,0.9,1.3,4.3,47.2*,-10.4
COc1ccccc1N1CCN(C2=CC(=O)CCC2)CC1,18.3,32.5*,.,-3.0,5.9,0.5
COc1cc2c(cc1OC)-c1cc(NC3CCCCCC3)nc(=O)n1CC2,13.2,1.4,-4.8,7.3,0.9,49.0*
c1ccc(-c2nnc3n2N=C(c2ccc4c(c2)OCO4)CS3)nc1,.,-0.8,.,.,-1.0,2.1
O=C(COC(=O)c1ccccc1Oc1ccccc1)NC1CCS(=O)(=O)C1 (centres undefined),-13.9,-0.3,-6.8,9.6,0.3,3.9
CCOC(=O)Nc1ccc2c(c1)N(C(=O)OC)c1ccccc1CC2,20.1,1.7,65.9*,17.4,-0.3,8.8
CC1CCN(Cc2c(C#N)c3ccccc3n2C)CC1,5.3,0.4,.,9.3,-4.5,-7.6
CCOC(=O)N1CCN(c2c(NCc3cccs3)c(=O)c2=O)CC1,1.5,0.8,36.7*,10.3,1.7,-1.5
c1cc2c(cc1C1=Nn3c(nnc3C3CCCCC3)SC1)OCO2,.,-2.1,.,.,0.8,31.5*
Cc1ccc(Oc2ccc(S(=O)(=O)N3CCOCC3)cc2C(N)=O)c(-n2nc3ccccc3n2)c1,17.6,-0.1,87.0*,28.3,2.3,38.7*
COC(=O)c1[nH]c2cc(OC)ccc2c1NC(=O)c1ccc2c(c1)OCO2,-4.2,0.8,.,4.2,114.8*,-10.0
Cc1sc2nc(NCCO)[nH]c(=O)c2c1C,1.9,0.9,-1.2,1.0,-0.8,5.9

# Screening data: PubChem BioAssay, The Scripps Research Institute Molecular Screening Center
